Data on five compounds can be found in paper PMC7857643 (ACS chemical biology, 2016).

One series has as its system TK6 TDP2 KO cells. Briefly: Drug combination with etoposide in TK6 TDP2 KO cells. The class given is cell-based, human.
A further series concerns zebrafish TDP2 (zTDP2). Briefly: Recombinant TDP2 assay, zebrafish TDP2. As to conditions: full-length zebrafish TDP2. The class given is biochemical, D. rerio.
In series [1] the target is T1, human cellular TDP2 in HT29 whole cell extracts (Homo sapiens, UniProt O95551).
T1 sequence (O95551 1-362): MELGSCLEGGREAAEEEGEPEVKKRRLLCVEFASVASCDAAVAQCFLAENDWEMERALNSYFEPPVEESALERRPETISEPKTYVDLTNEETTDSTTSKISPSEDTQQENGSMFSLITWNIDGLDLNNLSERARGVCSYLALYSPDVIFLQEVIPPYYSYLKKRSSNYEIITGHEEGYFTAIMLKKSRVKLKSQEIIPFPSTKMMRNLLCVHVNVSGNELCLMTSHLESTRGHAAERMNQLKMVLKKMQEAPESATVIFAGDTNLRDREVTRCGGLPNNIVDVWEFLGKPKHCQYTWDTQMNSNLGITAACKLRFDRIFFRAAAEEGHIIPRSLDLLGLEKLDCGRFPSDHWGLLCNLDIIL
Briefly: TDP2 assay with whole cell extracts from HT29 cells. The class given is biochemical. As to conditions: Supporting Information Figure 1. Summed up: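 1 × 10^7 human cells were lysed 15 min on ice and spun at 12,000g for 10 min; protein was measured and extracts were stored at −80 °C. Extract at 10–20 μg/mL (30–40% cleavage) was incubated with 1 nM 32P-labeled 5′-phosphotyrosyl 18-mer DNA and test compound for 15 min at RT in pH 7.5 Tris/KCl/MgCl2 buffer. Products were run on 16% denaturing PAGE and quantified by densitometry.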

For another series, the system named is DT40 TDP2 KO cells. Briefly: Drug combination with etoposide in DT40 TDP2 KO cells. The class given is cell-based, chicken. Summed up: (§1)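 DT40 cells (TDP2-knockout, with or without human TDP2 complementation) seeded at 200 cells/well and exposed continuously to the test compound plus etoposide (or camptothecin) across concentration ranges for 72 h, in triplicate. Viability read at 72 h by ATPlite luminescence after 5 min. Viability was the ATP level of treated cells over untreated cells × 100.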

The target of series [2] is T2, mTDP2 5M (Q278R, I281T, K282R, P318T, Y321C) (Mus musculus, UniProt Q9JJX7, I281T/K282R/P318T/Q278R/Y321C).
T2 sequence (Q9JJX7 1-370 Q278R/I281T/K282R/P318T/Y321C): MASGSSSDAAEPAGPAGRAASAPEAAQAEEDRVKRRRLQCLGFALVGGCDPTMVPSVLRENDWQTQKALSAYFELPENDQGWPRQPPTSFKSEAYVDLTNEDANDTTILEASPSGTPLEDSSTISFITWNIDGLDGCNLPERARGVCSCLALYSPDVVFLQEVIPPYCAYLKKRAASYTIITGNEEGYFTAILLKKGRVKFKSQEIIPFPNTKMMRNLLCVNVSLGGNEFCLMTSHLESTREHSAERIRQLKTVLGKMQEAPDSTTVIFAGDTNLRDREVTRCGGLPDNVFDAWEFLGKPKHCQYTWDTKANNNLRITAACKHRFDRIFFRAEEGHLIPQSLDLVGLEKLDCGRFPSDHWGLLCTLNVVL
Briefly: Recombinant TDP2 assay, mouse TDP2 5M mutant. The class given is biochemical.

Another series addresses T3, mTDP2 9M (8M + H323L) (Mus musculus, UniProt Q9JJX7, E242G/H323L/I281T/K282R/P318T/Q278R/R316G/S244A/Y321C).
T3 sequence (Q9JJX7 1-370 E242G/S244A/Q278R/I281T/K282R/R316G/P318T/Y321C/H323L): T2 sequence (Q9JJX7 1-370 Q278R/I281T/K282R/P318T/Y321C) with E242G, S244A, R316G, H323L
Briefly: biochemical.

For series [3], the system named is DU145 prostate cancer cells. Briefly: Cell viability / drug combination with etoposide in DU145 cells. The class given is cell-based, human.
In the next series the test system is DT40 hTDP2 cells. Briefly: Drug combination in TDP2 knockout DT40 cells complemented with human TDP2. The class given is cell-based, chicken. Summed up: as §1
In series [4] the test system is DT40 avian lymphoblastoid cells. Briefly: Drug combination with etoposide in DT40 cells. The class given is cell-based, chicken.
Series [5] deals with native endogenous avian TDP2 in DT40 whole cell extracts (Gallus gallus, UniProt F1NW29). Briefly: TDP2 assay with DT40 whole cell extracts. The class given is biochemical, chicken. As to conditions: Supporting Information Figure 1.
Chain of native endogenous avian TDP2 in DT40 whole cell extracts (F1NW29 whole entry): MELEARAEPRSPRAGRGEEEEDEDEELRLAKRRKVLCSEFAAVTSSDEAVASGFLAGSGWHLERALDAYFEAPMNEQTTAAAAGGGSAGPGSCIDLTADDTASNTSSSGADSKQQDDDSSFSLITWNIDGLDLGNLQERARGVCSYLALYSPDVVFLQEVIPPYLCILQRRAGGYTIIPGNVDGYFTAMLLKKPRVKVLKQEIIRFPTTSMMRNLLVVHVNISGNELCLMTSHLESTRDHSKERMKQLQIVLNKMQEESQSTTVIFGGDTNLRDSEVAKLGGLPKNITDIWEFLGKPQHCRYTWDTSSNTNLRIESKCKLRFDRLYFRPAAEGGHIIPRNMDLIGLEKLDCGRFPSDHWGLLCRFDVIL
A further series addresses T4, mTDP2 WT (Mus musculus, UniProt Q9JJX7).
T4 sequence (Q9JJX7 1-370): T2 sequence (Q9JJX7 1-370 Q278R/I281T/K282R/P318T/Y321C) with R278Q, T281I, R282K, T318P, C321Y
Briefly: Recombinant TDP2 assay, mouse TDP2 wild type. The class given is biochemical.

Series [6] has as its target T5, mTDP2 8M (5M + E242G, S244A, R316G) (Mus musculus, UniProt Q9JJX7, E242G/I281T/K282R/P318T/Q278R/R316G/S244A/Y321C).
T5 sequence (Q9JJX7 1-370 E242G/S244A/Q278R/I281T/K282R/R316G/P318T/Y321C): T2 sequence (Q9JJX7 1-370 Q278R/I281T/K282R/P318T/Y321C) with E242G, S244A, R316G
Briefly: Recombinant TDP2 assay, mouse TDP2 8M mutant. The class given is biochemical. Conditions: IC50 mTDP2 8M, mouse TDP2 with eight human mutations.

In series [7] the test system is TK6 human lymphoblastoid cells (TK6 WT). Briefly: Drug combination with etoposide in TK6 cells. The class given is cell-based. Conditions: increasing concentrations of ETP. Summed up: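 TK6 wild-type lymphoblastoid cells seeded at 10,000 cells/well and exposed continuously to the test compound combined with increasing etoposide concentrations for 72 h, in triplicate. ATPlite luminescence read at 72 h after 5 min incubation. Viability was expressed as a percentage of the ATP level in untreated cells.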

The next series relates to C. elegans TDP2 (cTDP2). Briefly: Recombinant TDP2 assay, C. elegans TDP2. The class given is biochemical. As to conditions: full-length C. elegans TDP2.
Another series addresses T6, recombinant human TDP2 (Homo sapiens, UniProt O95551).
T6 sequence (O95551 1-362): T1 sequence (O95551 1-362)
Briefly: Kinetics experiments. The class given is biochemical. Summed up:
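Recombinant TDP2 at 10 pM was incubated at RT with 5, 10, 20 or 800 nM unlabeled TY19 substrate, spiked with 1 nM 32P-labeled TY19, with 0, 30, 50 or 150 nM test compound. Time-course reactions were resolved on 16% denaturing PAGE. Initial velocities from linear fits went into a Lineweaver–Burk plot.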

Series [8] has as its target T7, recombinant human TDP2 (REC hTDP2) (Homo sapiens, UniProt O95551).
T7 sequence (O95551 1-362): T1 sequence (O95551 1-362)
Briefly: Recombinant TDP2 assay. The class given is biochemical.

Where a chain is given by its changes, count along the chain named. Several values for one entry are separate records, joined by “and”; a condition that tells them apart may be missing. Identical values can stand only once.

Take `N#Cc1ccc2cc3c(=O)[nH]c(=O)nc-3n(-c3cccc(-c4nnn[nH]4)c3)c2c1` [Compound 1, 2,4-Dioxo-10-[3-(1H-tetrazol-5-yl)phenyl]pyrimido[4,5-b]-quinoline-8-carbonitrile]: the “synergy with ETP” value with TK6 TDP2 KO cells is reported as “synergy was not observed”; in the series with DT40 TDP2 KO cells, “synergy was greatly reduced”; in series [3], “synergistic effect”; in the series with DT40 hTDP2 cells (increasing concentrations of ETP) it was “synergistic effect”; in series [4] it was “showed synergy”. Further, the “resistance of zTDP2 to the drug” value with zebrafish TDP2 (zTDP2) is reported as “at least 3 orders of magnitude”. In series [1], the “activity against human cellular TDP2 in HT29 whole cell extracts” value is on record as “confirmed”. Besides, the IC50 (in general, the concentration at which inhibition is half-maximal) in series [2] is 1200 ± 100 nM; on mTDP2 9M (8M + H323L), 29 ± 10 nM; at mTDP2 WT it was more than 111000 nM; in series [6] it was 710 nM and 580 nM. The “combination effect with ETP” value in series [3] (5 μM ETP) and in series [7] was “supra-additive effect” each time. Further, in [3] (1 in combination with 1 μM of ETP), the “cells killed in combination with ETP” value is “over 90%”. For the same compound, the cytotoxicity by itself entry in series [3] (up to 50 μM, 72 h) is listed as “not cytotoxic”. Further, the synergy with camptothecin entry in the series on DT40 hTDP2 cells (ETP replaced by camptothecin, Supporting Information Figure 4) is recorded as “not observed”. For the same compound, the “activity against native endogenous avian TDP2 in DT40 whole cell extracts” value in series [5] is “active”. For the same compound, the “resistance of cTDP2 to the drug” value with C. elegans TDP2 (cTDP2) was “at least 3 orders of magnitude”. In addition, the kcat (as a rule, the number of substrate molecules converted per active site and unit of time at saturation) at recombinant human TDP2 (30 nM of 1) is 2.75 s⁻¹; on recombinant human TDP2 (50 nM of 1), 2.71 s⁻¹; on recombinant human TDP2 (150 nM of 1) it was 3.03 s⁻¹. Also, at recombinant human TDP2 (Lineweaver double-reciprocal plot), the “mode of inhibition of hTDP2” value is “competitive inhibitor”.
In the case of `N#Cc1ccc2cc3c(=O)[nH]c(=O)nc-3n(-c3ccccc3)c2c1` [Compound 3, 2,4-Dioxo-10-phenyl-pyrimido[4,5-b]quinoline-8-carbonitrile], the “synergy with ETP” value in series [3] was “synergistic effect”.
Turning to `O=c1nc2n(-c3ccc(O)cc3)c3cc(Cl)ccc3cc-2c(=O)[nH]1` [Compound 4, 8-Chloro-10-(4-hydroxyphenyl)pyrimido[4,5-b]quinoline-2,4-dione], the “decrease of potency against hTDP2” value in series [8] (4 relative to 2 (cyano replaced by chloro)) came out at 27 fold.
Consider `O=c1nc2n(-c3ccccc3)c3ccccc3cc-2c(=O)[nH]1` [Compound 5, 10-Phenylpyrimido[4,5-b]quinoline-2,4(3H,10H)-dione], for which the “additional loss of potency against hTDP2” value in series [8] (5 relative to 4 (chloro removed)) stood at 18 fold.
As for `COc1cc([C@@H]2c3cc4c(cc3[C@@H](O[C@@H]3O[C@@H]5CO[C@@H](C)O[C@H]5[C@H](O)[C@H]3O)[C@H]3COC(=O)[C@H]23)OCO4)cc(OC)c1O` [ETP, etoposide, reference compound], in series [3] (1 μM ETP alone), the “cells killed by ETP by itself” value was “around 50%”.
